According to ChEMBL document CHEMBL2311404, “Synthesis, antibacterial activity and docking of 14-membered 9-O-(3-arylalkyl) oxime 11,12-cyclic carbonate ketolides” (2013):
In brackets after ≈: the same amount, converted by molar mass.

Columns and labels:
Assay type in all cases: functional
Staphylococcus aureus [1] = test: Antibacterial activity against erythromycin-susceptible Staphylococcus aureus ATCC 29213 by broth microdilution method
Outline: (§1)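 MIC by broth microdilution following CLSI recommendations. Clinical isolates were identified by 16S rDNA sequencing and labeled by genotype and phenotype. S. aureus ATCC 29213 and S. pneumoniae ATCC 49619 served as control strains, with azithromycin and clarithromycin as reference agents.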

Streptococcus pneumoniae [2] = test: Antibacterial activity against penicillin-resistant, constitutive MLS-resistant Streptococcus pneumoniae PU 11 expressing erm and mef genes by broth microdilution method
Outline: (§2)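 Clinical isolates confirmed by 16S rDNA sequencing. MIC determined by broth microdilution following CLSI recommendations. Quality-control strains were S. aureus ATCC 29213 and S. pneumoniae ATCC 49619. Azithromycin and clarithromycin were run in parallel as reference agents.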

[3] = test system: Staphylococcus haemolyticus; test: Antibacterial activity against methicillin-resistant, constitutive MLS-resistant, coagulase-deficient Staphylococcus haemolyticus PU 19 expressing ermA gene by broth microdilution method; outline: as §2
[4] = test system: Streptococcus dysgalactiae; test: Antibacterial activity against erythromycin-resistant Streptococcus dysgalactiae A1 expressing efflux pump by broth microdilution method; outline: as §2
Staphylococcus aureus [5] = test: Antibacterial activity against methicillin-resistant, inducible MLS-resistant Staphylococcus aureus PU 32 expressing ermA gene by broth microdilution method; outline: as §2
Streptococcus pyogenes [6] = test: Antibacterial activity against constitutive MLS-resistant Streptococcus pyogenes A2 by broth microdilution method; outline: as §2
[7] = test system: Staphylococcus epidermidis; test: Antibacterial activity against methicillin-susceptible, inducible MLS-resistant Staphylococcus epidermidis E 1 by broth microdilution method; outline: as §2
[8] = test system: Staphylococcus epidermidis; test: Antibacterial activity against methicillin-resistant, constitutive MLS-resistant Staphylococcus epidermidis E 2 by broth microdilution method; outline: as §2
Streptococcus pneumoniae [9] = test: Antibacterial activity against penicillin-susceptible Streptococcus pneumoniae PU 09 expressing mef gene by broth microdilution method; outline: as §1
Streptococcus pyogenes [10] = test: Antibacterial activity against erythromycin-susceptible Streptococcus pyogenes A3 by broth microdilution method; outline: as §1
Staphylococcus hominis = test: Antibacterial activity against methicillin-resistant, inducible MLS-resistant, coagulase-deficient Staphylococcus hominis E 3 by broth microdilution method; outline: as §2
Streptococcus pneumoniae [11] = test: Antibacterial activity against erythromycin-sensitive Streptococcus pneumoniae ATCC 49619 by broth microdilution method; outline: as §1
Streptococcus pneumoniae [12] = test: Antibacterial activity against penicillin-susceptible, constitutive MLS-resistant Streptococcus pneumoniae PU 27 expressing erm gene by broth microdilution method; outline: as §2
Staphylococcus aureus [13] = test: Antibacterial activity against methicillin-sensitive, inducible MLS-resistant Staphylococcus aureus PU 64 expressing ermA gene by broth microdilution method; outline: as §2
Staphylococcus aureus [14] = test: Antibacterial activity against methicillin-resistant, constitutive MLS-resistant Staphylococcus aureus PU 20 expressing ermC gene by broth microdilution method; outline: as §2

SMILES | MIC (Staphylococcus aureus [1]) [µg/mL] | MIC (Streptococcus pneumoniae [2]) [µg/mL] | MIC [3] [µg/mL] | MIC [4] [µg/mL] | MIC (Staphylococcus aureus [5]) [µg/mL] | MIC (Streptococcus pyogenes [6]) [µg/mL] | MIC [7] [µg/mL] | MIC [8] [µg/mL] | MIC (Streptococcus pneumoniae [9]) [µg/mL] | MIC (Streptococcus pyogenes [10]) [µg/mL] | MIC (Staphylococcus hominis) [µg/mL] | MIC (Streptococcus pneumoniae [11]) [µg/mL] | MIC (Streptococcus pneumoniae [12]) [µg/mL] | MIC (Staphylococcus aureus [13]) [µg/mL] | MIC (Staphylococcus aureus [14]) [µg/mL]
CC[C@H]1OC(=O)[C@H](C)C(=O)[C@H](C)[C@@H](O[C@@H]2O[C@H](C)C[C@H](N(C)C)[C@H]2O)[C@](C)(OC)C[C@@H](C)/C(=N\OCC#Cc2cccc3cnccc23)[C@H](C)[C@H]2OC(=O)O[C@@]21C | 0.064 (≈ 0.0806 µM) | 32 (≈ 40.3 µM) | 64 (≈ 80.6 µM) | 0.125 (≈ 0.157 µM) | 0.125 (≈ 0.157 µM) | 32 (≈ 40.3 µM) | 0.064 (≈ 0.0806 µM) | 64 (≈ 80.6 µM) | 0.125 (≈ 0.157 µM) | ≤ 0.008 | 0.125 (≈ 0.157 µM) | 0.016 (≈ 0.0202 µM) | 0.125 (≈ 0.157 µM) |  | 
CC[C@H]1OC(=O)[C@H](C)C(=O)[C@H](C)[C@@H](O[C@@H]2O[C@H](C)C[C@H](N(C)C)[C@H]2O)[C@](C)(OC)C[C@@H](C)/C(=N\OCC#Cc2ccnc3ccccc23)[C@H](C)[C@H]2OC(=O)O[C@@]21C | 0.5 (≈ 0.63 µM) | 32 (≈ 40.3 µM) | 64 (≈ 80.6 µM) | 0.25 (≈ 0.315 µM) | 0.5 (≈ 0.63 µM) | 32 (≈ 40.3 µM) | 0.25 (≈ 0.315 µM) | 64 (≈ 80.6 µM) | 0.5 (≈ 0.63 µM) | 0.016 (≈ 0.0202 µM) | 0.25 (≈ 0.315 µM) | 0.016 (≈ 0.0202 µM) | 1 (≈ 1.26 µM) |  | 
CC[C@H]1OC(=O)[C@H](C)C(=O)[C@H](C)[C@@H](O[C@@H]2O[C@H](C)C[C@H](N(C)C)[C@H]2O)[C@](C)(OC)C[C@@H](C)/C(=N\OCC#Cc2cnc3ccccc3c2)[C@H](C)[C@H]2OC(=O)O[C@@]21C | 0.25 (≈ 0.315 µM) | 64 (≈ 80.6 µM) | 128 (≈ 161 µM) | 0.5 (≈ 0.63 µM) | 0.5 (≈ 0.63 µM) | 64 (≈ 80.6 µM) | 0.25 (≈ 0.315 µM) | > 256 | 0.5 (≈ 0.63 µM) | ≤ 0.008 | 0.25 (≈ 0.315 µM) | ≤ 0.008 | 0.5 (≈ 0.63 µM) | 0.25 (≈ 0.315 µM) | 128 (≈ 161 µM)
CC[C@H]1OC(=O)[C@H](C)C(=O)[C@H](C)[C@@H](O[C@@H]2O[C@H](C)C[C@H](N(C)C)[C@H]2O)[C@](C)(OC)C[C@@H](C)/C(=N\OCC#Cc2ccc3ncccc3c2)[C@H](C)[C@H]2OC(=O)O[C@@]21C | 0.125 (≈ 0.157 µM) | 64 (≈ 80.6 µM) | 64 (≈ 80.6 µM) | 0.25 (≈ 0.315 µM) | 0.125 (≈ 0.157 µM) | 64 (≈ 80.6 µM) | 0.032 (≈ 0.0403 µM) | > 256 | 0.25 (≈ 0.315 µM) | ≤ 0.008 | 0.125 (≈ 0.157 µM) | 0.016 (≈ 0.0202 µM) | 0.25 (≈ 0.315 µM) | 0.125 (≈ 0.157 µM) | 64 (≈ 80.6 µM)
CC[C@H]1OC(=O)[C@H](C)C(=O)[C@H](C)[C@@H](O[C@@H]2O[C@H](C)C[C@H](N(C)C)[C@H]2O)[C@](C)(OC)C[C@@H](C)/C(=N\OC/C=C/c2cnc3ccccc3c2)[C@H](C)[C@H]2OC(=O)O[C@@]21C | 0.25 (≈ 0.314 µM) | 32 (≈ 40.2 µM) | > 256 | 0.25 (≈ 0.314 µM) | 0.5 (≈ 0.628 µM) | 32 (≈ 40.2 µM) | 0.032 (≈ 0.0402 µM) | > 256 | 0.25 (≈ 0.314 µM) | ≤ 0.008 | 0.064 (≈ 0.0804 µM) | 0.016 (≈ 0.0201 µM) | 0.125 (≈ 0.157 µM) | 0.064 (≈ 0.0804 µM) | > 256
CC[C@H]1OC(=O)[C@H](C)C(=O)[C@H](C)[C@@H](O[C@@H]2O[C@H](C)C[C@H](N(C)C)[C@H]2O)[C@](C)(OC)C[C@@H](C)/C(=N\OCCCc2cnc3ccccc3c2)[C@H](C)[C@H]2OC(=O)O[C@@]21C | 0.5 (≈ 0.627 µM) | 64 (≈ 80.2 µM) | > 256 | 0.5 (≈ 0.627 µM) | 1 (≈ 1.25 µM) | 32 (≈ 40.1 µM) | 0.5 (≈ 0.627 µM) | > 256 | 0.5 (≈ 0.627 µM) | 0.016 (≈ 0.0201 µM) | 2 (≈ 2.51 µM) | 0.064 (≈ 0.0802 µM) | 1 (≈ 1.25 µM) | 1 (≈ 1.25 µM) | > 256
CC[C@H]1OC(=O)[C@H](C)C(=O)[C@H](C)[C@@H](O[C@@H]2O[C@H](C)C[C@H](N(C)C)[C@H]2O)[C@](C)(OC)C[C@@H](C)/C(=N\OCCCc2cncc3ccccc23)[C@H](C)[C@H]2OC(=O)O[C@@]21C | 0.125 (≈ 0.157 µM) | 32 (≈ 40.1 µM) | > 256 | 0.25 (≈ 0.313 µM) | 0.5 (≈ 0.627 µM) | 64 (≈ 80.2 µM) | 0.25 (≈ 0.313 µM) | > 256 | 0.5 (≈ 0.627 µM) | 0.016 (≈ 0.0201 µM) | 0.5 (≈ 0.627 µM) | 0.032 (≈ 0.0401 µM) | 1 (≈ 1.25 µM) | 0.25 (≈ 0.313 µM) | > 256
CC[C@H]1OC(=O)[C@H](C)[C@@H](O[C@H]2C[C@@](C)(OC)[C@@H](O)[C@H](C)O2)[C@H](C)[C@@H](O[C@@H]2O[C@H](C)C[C@H](N(C)C)[C@H]2O)[C@](C)(O)C[C@@H](C)CN(C)[C@H](C)[C@@H](O)[C@]1(C)O [AZITHROMYCIN] | 1 (≈ 1.34 µM) | > 256 | > 256 | 32 (≈ 42.7 µM) | 8 (≈ 10.7 µM) | > 256 | > 256 | > 256 | 8 (≈ 10.7 µM) | 0.125 (≈ 0.167 µM) | > 256 | 0.25 (≈ 0.334 µM) | 64 (≈ 85.4 µM) | 8 (≈ 10.7 µM) | > 256
